The target in assay [1] is Mitogen-activated protein kinase 4 (Homo sapiens, UniProt P31152). The experiment in a line: Inhibition of ERK4 in human HeLa cells lysate at 50 uM pre incubated for 15 mins followed by ATP acyl phosphate probe addition and measured after 10 mins by LC-MS/MS analysis relative to control. Type of assay: subcellular. The conditions noted are these: time 25.0 min.
The next assay concerns the target IKK epsilon/TBK1 (Homo sapiens, UniProt Q14164+Q9UHD2). The experiment in a line: Inhibition of IKKE/TBK1 in human HeLa cells lysate pre incubated for 15 mins followed by ADP acyl phosphate probe addition and measured after 10 mins by LC-MS/MS analysis. Type of assay: subcellular.
In assay [2] the target is Peripheral plasma membrane protein CASK (Homo sapiens, UniProt O14936). The assay can be described thus: Inhibition of CASK in human HeLa cells lysate pre incubated for 15 mins followed by ADP acyl phosphate probe addition and measured after 10 mins by LC-MS/MS analysis. In kind it is subcellular. The essentials: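 KiNativ profiling in HeLa lysate (5 mg/mL total protein). Lysate incubated 15 min with inhibitor at 50, 10, 2, 0.8 or 0 μM. ATP or ADP acylphosphate probe then added (5 μM final) and reacted 10 min. Reaction stopped with urea and analysed by targeted MS, using up to four fragment ions per kinase peptide-probe conjugate. % inhibition taken against untreated lysate. Run in duplicate.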

In assay [3] the target is Mitogen-activated protein kinase 3 (Homo sapiens, UniProt P27361). The assay can be described thus: Inhibition of ERK1 in human HeLa cells lysate at 10 uM pre incubated for 15 mins followed by ADP acyl phosphate probe addition and measured after 10 mins by LC-MS/MS analysis relative to control. Type of assay: subcellular. The conditions noted are these: time 25.0 min.
Assay [4] has as its target Cyclin-dependent kinase 15 (Homo sapiens, UniProt Q96Q40). The assay can be described thus: Inhibition of PFTAIRE2 in human HeLa cells lysate pre incubated for 15 mins followed by ADP acyl phosphate probe addition and measured after 10 mins by LC-MS/MS analysis. In kind it is subcellular.
Assay [5] deals with Epidermal growth factor receptor (Homo sapiens, UniProt P00533). The experiment in a line: Inhibition of EGFR in human HeLa cells lysate pre incubated for 15 mins followed by ADP acyl phosphate probe addition and measured after 10 mins by LC-MS/MS analysis. In kind it is subcellular.
Assay [6] concerns the target Serine/threonine-protein kinase Aurora (Homo sapiens, UniProt Q96GD4+Q9UQB9+O14965). The experiment in a line: Inhibition of AurA/AurB/AurC in human HeLa cells lysate at 2 uM pre incubated for 15 mins followed by ATP acyl phosphate probe addition and measured after 10 mins by LC-MS/MS analysis relative to control. In kind it is subcellular. The conditions noted are these: time 25.0 min. In short, it runs like this:
(§1)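 KiNativ-type profiling in HeLa lysate (5 mg/mL total protein). Lysate preincubated 15 min with inhibitor at 50, 10, 2, 0.8 or 0 μM, then ATP or ADP acylphosphate probe added (5 μM final) for 10 min. Reaction stopped with urea and analysed by targeted MS, using up to four fragment ions per kinase peptide-probe conjugate. % inhibition calculated against untreated lysate. Duplicate reactions.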

The target in assay [7] is Serine/threonine-protein kinase D3 (Homo sapiens, UniProt O94806). The assay can be described thus: Inhibition of PKD3 in human HeLa cells lysate pre incubated for 15 mins followed by ADP acyl phosphate probe addition and measured after 10 mins by LC-MS/MS analysis. In kind it is subcellular.
A short description of assay [8]: Inhibition of SRPK1/2 in human HeLa cells lysate at 10 uM pre incubated for 15 mins followed by ADP acyl phosphate probe addition and measured after 10 mins by LC-MS/MS analysis relative to control. As to conditions: 25 min, condition cancer.
Assay [9] addresses Cyclin-dependent kinase 11B (Homo sapiens, UniProt P21127). The experiment in a line: Inhibition of PITSLRE in human HeLa cells lysate at 2 uM pre incubated for 15 mins followed by ATP acyl phosphate probe addition and measured after 10 mins by LC-MS/MS analysis relative to control. In kind it is subcellular. The conditions noted are these: time 25.0 min.
For assay [10], the target named is Serine/threonine-protein kinase/endoribonuclease IRE1 (Homo sapiens, UniProt O75460). The assay can be described thus: Inhibition of IRE1 in human HeLa cells lysate at 50 uM pre incubated for 15 mins followed by ADP acyl phosphate probe addition and measured after 10 mins by LC-MS/MS analysis relative to control. Type of assay: subcellular. As to conditions: time 25.0 min.

For assay [11], the target named is T1, Dual specificity mitogen-activated protein kinase kinase 3 (Homo sapiens) (UniProt P46734).
T1 sequence (whole entry): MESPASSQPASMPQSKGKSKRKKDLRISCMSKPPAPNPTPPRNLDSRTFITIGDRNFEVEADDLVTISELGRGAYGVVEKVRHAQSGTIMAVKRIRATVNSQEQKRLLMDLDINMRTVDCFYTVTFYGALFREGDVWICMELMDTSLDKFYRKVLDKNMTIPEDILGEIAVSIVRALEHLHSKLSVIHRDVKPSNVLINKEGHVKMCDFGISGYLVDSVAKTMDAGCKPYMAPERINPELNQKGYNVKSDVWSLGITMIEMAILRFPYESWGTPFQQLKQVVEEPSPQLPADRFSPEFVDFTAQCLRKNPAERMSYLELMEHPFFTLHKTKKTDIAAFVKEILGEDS
The assay can be described thus: Inhibition of MAP2K3 in human HeLa cells lysate at 2 uM pre incubated for 15 mins followed by ATP acyl phosphate probe addition and measured after 10 mins by LC-MS/MS analysis relative to control. In kind it is subcellular. The conditions noted are these: time 25.0 min.

Assay [12] has as its target Calcium/calmodulin-dependent protein kinase type II subunit gamma (Homo sapiens, UniProt Q13555). The experiment in a line: Inhibition of CAMK2g in human HeLa cells lysate at 2 uM pre incubated for 15 mins followed by ATP acyl phosphate probe addition and measured after 10 mins by LC-MS/MS analysis relative to control. Type of assay: subcellular. As to conditions: time 25.0 min. The essentials: as §1

A further assay addresses Wee1-like protein kinase (Homo sapiens, UniProt P30291). The assay can be described thus: Inhibition of Wee1 in human HeLa cells lysate at 2 uM pre incubated for 15 mins followed by ATP acyl phosphate probe addition and measured after 10 mins by LC-MS/MS analysis relative to control. In kind it is subcellular. The conditions noted are these: time 25.0 min.
The target of assay [13] is Phosphatidylinositol 4-phosphate 3-kinase C2 domain-containing subunit beta (Homo sapiens, UniProt O00750). The experiment in a line: Inhibition of PIK3C2B in human HeLa cells lysate at 50 uM pre incubated for 15 mins followed by ATP acyl phosphate probe addition and measured after 10 mins by LC-MS/MS analysis relative to control. Type of assay: subcellular. As to conditions: time 25.0 min.

In assay [14] the target is Insulin-like growth factor 1 receptor (Homo sapiens, UniProt P08069). The experiment in a line: Inhibition of IGF1R in human HeLa cells lysate pre incubated for 15 mins followed by ADP acyl phosphate probe addition and measured after 10 mins by LC-MS/MS analysis. In kind it is subcellular.
Assay [15] concerns the target Serine/threonine-protein kinase ULK3 (Homo sapiens, UniProt Q6PHR2). The experiment in a line: Inhibition of ULK3 in human HeLa cells lysate pre incubated for 15 mins followed by ADP acyl phosphate probe addition and measured after 10 mins by LC-MS/MS analysis. In kind it is subcellular.
Assay [16] deals with 5'-AMP-activated protein kinase catalytic subunit alpha-1 (Homo sapiens, UniProt Q13131). The experiment in a line: Inhibition of AMPKalpha1 in human HeLa cells lysate pre incubated for 15 mins followed by ADP acyl phosphate probe addition and measured after 10 mins by LC-MS/MS analysis. In kind it is subcellular. In short, it runs like this: (§2)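 HeLa cell lysates (5 mg/mL total protein) were preincubated with inhibitor at 0, 0.8, 2, 10 or 50 μM for 15 min. ATP or ADP acylphosphate probe was then added (5 μM final) for 10 min, and reactions were stopped with urea. Up to four fragment ions per kinase probe-peptide were quantified by targeted MS. % inhibition was taken relative to untreated lysate. Run in duplicate.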

A further assay concerns the target Activated CDC42 kinase 1 (Homo sapiens, UniProt Q07912). The experiment in a line: Inhibition of ACK1 in human HeLa cells lysate at 50 uM pre incubated for 15 mins followed by ADP acyl phosphate probe addition and measured after 10 mins by LC-MS/MS analysis relative to control. Type of assay: subcellular. The conditions noted are these: time 25.0 min. The essentials: as §2

Sequence of Calcium/calmodulin-dependent protein kinase type II subunit gamma (Q13555 whole entry): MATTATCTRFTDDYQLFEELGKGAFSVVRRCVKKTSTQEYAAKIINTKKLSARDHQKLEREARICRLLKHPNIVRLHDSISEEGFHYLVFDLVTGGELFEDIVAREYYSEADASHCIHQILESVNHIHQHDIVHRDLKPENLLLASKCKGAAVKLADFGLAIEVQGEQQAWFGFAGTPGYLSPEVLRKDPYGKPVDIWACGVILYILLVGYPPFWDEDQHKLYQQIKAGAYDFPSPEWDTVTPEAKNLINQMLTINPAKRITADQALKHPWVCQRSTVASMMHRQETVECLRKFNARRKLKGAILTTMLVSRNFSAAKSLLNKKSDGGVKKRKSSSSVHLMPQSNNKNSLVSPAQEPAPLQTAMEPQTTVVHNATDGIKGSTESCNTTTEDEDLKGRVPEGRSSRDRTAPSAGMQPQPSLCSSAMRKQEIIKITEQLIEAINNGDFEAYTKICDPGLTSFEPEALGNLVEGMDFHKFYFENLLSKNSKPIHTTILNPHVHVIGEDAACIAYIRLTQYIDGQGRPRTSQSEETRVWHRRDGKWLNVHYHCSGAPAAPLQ
Sequence of Insulin-like growth factor 1 receptor (P08069 31-736 limits assumed): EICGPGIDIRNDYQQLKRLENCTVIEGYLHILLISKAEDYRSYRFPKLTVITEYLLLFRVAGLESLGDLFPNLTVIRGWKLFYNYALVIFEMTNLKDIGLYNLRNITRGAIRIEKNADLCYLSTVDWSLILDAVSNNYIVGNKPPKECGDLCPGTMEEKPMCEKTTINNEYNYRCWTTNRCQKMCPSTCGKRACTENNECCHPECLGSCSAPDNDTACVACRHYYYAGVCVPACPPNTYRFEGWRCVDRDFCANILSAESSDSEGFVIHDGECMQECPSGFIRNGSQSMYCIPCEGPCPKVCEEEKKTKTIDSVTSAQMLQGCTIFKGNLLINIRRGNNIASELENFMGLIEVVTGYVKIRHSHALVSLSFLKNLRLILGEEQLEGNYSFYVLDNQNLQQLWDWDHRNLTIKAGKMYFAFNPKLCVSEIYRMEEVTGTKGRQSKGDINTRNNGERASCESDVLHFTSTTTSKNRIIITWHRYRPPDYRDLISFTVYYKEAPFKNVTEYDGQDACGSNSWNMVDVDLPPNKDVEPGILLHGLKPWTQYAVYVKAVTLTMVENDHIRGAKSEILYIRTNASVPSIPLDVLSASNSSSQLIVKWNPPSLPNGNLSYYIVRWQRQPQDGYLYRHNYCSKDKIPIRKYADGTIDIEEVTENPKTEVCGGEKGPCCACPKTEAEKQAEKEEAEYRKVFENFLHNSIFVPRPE
Sequence of Insulin-like growth factor 1 receptor (P08069 741-1367 limits assumed): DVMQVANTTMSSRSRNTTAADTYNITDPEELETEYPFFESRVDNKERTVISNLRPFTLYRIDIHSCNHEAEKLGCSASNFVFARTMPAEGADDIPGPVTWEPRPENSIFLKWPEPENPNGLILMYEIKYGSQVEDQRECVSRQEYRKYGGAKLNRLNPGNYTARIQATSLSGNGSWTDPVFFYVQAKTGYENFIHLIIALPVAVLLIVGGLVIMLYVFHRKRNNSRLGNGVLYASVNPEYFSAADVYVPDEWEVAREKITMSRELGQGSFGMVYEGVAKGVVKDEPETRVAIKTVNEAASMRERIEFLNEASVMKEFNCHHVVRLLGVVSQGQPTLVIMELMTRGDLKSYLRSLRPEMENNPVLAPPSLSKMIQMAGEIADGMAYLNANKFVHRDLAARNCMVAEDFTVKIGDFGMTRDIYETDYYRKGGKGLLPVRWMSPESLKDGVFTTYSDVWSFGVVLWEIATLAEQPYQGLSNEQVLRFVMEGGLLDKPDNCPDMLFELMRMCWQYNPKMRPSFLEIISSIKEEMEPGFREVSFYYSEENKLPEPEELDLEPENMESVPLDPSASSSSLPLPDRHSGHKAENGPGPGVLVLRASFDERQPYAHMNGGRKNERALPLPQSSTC
Sequence of Wee1-like protein kinase (P30291 whole entry, looked up, the tested form may be a part): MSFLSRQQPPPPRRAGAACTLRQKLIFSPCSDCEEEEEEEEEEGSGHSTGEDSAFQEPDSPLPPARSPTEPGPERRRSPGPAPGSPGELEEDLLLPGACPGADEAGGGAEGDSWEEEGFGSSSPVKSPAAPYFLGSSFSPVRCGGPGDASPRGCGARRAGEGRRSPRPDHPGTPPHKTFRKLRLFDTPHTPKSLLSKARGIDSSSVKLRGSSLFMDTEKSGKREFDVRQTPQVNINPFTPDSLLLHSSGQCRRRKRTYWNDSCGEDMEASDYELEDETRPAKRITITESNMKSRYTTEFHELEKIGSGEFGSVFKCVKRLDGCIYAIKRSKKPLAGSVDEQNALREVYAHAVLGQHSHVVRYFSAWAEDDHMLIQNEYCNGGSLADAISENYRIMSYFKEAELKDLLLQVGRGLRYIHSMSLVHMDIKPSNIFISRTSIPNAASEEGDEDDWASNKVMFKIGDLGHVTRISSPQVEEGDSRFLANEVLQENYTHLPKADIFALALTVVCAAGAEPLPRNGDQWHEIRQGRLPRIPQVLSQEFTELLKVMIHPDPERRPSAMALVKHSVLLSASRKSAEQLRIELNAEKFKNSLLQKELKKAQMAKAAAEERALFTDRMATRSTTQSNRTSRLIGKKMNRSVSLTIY
Sequence of Serine/threonine-protein kinase/endoribonuclease IRE1 (O75460 19-977 limits assumed): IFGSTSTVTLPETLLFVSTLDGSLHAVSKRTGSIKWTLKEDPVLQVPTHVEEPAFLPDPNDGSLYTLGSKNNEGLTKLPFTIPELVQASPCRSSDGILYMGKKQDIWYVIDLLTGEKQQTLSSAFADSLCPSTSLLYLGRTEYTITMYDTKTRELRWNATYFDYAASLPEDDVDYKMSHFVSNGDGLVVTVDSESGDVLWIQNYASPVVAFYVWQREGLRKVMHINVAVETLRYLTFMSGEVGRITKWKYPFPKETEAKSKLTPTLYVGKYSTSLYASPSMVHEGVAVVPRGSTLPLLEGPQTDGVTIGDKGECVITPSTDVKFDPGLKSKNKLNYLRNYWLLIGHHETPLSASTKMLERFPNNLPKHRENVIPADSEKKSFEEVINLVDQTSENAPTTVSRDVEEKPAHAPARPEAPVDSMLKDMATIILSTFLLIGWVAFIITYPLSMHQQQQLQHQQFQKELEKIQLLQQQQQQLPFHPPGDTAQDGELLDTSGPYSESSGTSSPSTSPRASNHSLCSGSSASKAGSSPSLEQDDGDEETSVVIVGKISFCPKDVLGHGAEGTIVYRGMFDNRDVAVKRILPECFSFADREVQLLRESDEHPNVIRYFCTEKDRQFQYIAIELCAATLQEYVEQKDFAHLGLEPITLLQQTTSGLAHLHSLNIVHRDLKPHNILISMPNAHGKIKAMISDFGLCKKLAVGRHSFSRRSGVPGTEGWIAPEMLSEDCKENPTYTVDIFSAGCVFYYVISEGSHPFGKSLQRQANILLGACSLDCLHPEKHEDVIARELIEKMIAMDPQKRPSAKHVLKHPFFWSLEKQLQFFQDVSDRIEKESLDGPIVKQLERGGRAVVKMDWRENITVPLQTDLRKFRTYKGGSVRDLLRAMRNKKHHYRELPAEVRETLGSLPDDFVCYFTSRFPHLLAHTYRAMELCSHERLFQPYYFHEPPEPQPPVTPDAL
Sequence of Mitogen-activated protein kinase 4 (P31152 whole entry): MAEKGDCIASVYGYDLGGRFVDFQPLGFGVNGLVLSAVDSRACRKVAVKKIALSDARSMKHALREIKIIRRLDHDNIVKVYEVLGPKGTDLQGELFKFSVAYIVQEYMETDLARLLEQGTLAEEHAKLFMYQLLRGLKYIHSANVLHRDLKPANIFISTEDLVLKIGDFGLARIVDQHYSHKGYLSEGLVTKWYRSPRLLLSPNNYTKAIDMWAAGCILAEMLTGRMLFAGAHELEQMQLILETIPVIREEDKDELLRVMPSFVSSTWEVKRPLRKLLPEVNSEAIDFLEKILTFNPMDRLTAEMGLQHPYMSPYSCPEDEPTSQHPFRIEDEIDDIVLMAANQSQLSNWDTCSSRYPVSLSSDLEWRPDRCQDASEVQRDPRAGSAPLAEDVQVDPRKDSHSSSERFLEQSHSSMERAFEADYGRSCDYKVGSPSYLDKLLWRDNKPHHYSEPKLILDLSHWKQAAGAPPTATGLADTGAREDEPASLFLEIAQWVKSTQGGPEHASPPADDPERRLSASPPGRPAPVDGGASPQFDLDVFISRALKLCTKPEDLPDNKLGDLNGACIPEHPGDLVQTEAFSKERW
Sequence of Cyclin-dependent kinase 15 (Q96Q40 whole entry): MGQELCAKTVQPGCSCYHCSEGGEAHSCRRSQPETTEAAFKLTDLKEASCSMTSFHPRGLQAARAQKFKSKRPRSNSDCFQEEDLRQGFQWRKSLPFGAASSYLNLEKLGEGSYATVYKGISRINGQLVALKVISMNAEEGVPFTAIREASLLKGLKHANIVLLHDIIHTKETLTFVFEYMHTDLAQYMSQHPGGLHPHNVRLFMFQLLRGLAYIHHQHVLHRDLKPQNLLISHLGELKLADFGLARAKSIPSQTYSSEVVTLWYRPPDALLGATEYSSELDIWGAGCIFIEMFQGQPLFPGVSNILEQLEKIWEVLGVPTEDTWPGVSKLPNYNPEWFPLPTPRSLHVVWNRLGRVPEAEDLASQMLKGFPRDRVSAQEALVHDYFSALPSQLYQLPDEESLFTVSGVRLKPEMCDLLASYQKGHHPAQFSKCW
Sequence of Serine/threonine-protein kinase ULK3 (Q6PHR2 whole entry): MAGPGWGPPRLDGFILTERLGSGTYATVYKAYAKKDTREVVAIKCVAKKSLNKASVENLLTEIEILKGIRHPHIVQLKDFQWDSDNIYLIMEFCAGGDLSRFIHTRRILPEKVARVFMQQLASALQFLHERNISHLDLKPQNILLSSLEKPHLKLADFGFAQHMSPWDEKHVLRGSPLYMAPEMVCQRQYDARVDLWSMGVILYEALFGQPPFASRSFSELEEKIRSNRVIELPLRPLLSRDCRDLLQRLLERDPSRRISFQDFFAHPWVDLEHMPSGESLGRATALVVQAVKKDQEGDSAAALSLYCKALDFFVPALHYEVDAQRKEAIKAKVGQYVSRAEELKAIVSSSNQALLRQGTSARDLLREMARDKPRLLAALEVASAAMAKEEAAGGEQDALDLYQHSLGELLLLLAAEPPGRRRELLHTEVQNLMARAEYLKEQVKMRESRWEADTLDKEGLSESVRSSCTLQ

`CCOc1cc(N2CCC(O)CC2)ccc1Nc1ncc2c(n1)N(C)c1ccccc1C(=O)N2C`: the inhibition in [1] is 28.7%; in assay [3], -3.9%; in [6] it was -5.8%; in assay [9], 4.9%; in assay [10] it was 6.2%; in [11], 13.5%. Further, the inhibition in [12] is 3%; at Wee1-like protein kinase, -5.2%; in [13] it was 46.3%; at Activated CDC42 kinase 1 it was 71.5%. The IC50 (against IKK epsilon/TBK1; in assay [2]; in assay [4]; in [5]; in assay [7]; in [14]) was greater than 50 µM each time. Besides, the IC50 in assay [15] and in [16] was greater than 50 µM each time. The inhibition at 10 µM in assay [8] is -8.1%.
